# Assays:
# MDA-MB-231 = assay type: cell-based, human
# [1] = system: small panel of cell lines (five human tumor cell lines, MCF-10A, NIH/3T3); test: MTT cytotoxicity assay, summary over the panel of cell lines; assay type: cell-based
# U937 cells [2] = test: Cell cycle analysis by flow cytometry; assay type: cell-based, human; settings: 90 nM, 48 h
# Method in brief: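 Exponentially growing U937 cells in RPMI-1640 with 10% FBS received test compound in DMSO (final 90 nM) or an equal amount of DMSO. After 48 h at 37 °C in CO2, cells were PBS-washed, fixed overnight in 70% ice-cold ethanol at 4 °C, and RNase-treated (100 µg/ml, 37 °C, 30 min).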
# U937 cells [3] = test: Cell apoptosis analysis by flow cytometry; assay type: cell-based, human; settings: 90 nM, 48 h, control cells 13.2%
# [4] = system: MDA-MB-231 breast cancer cells; test: DNA fragmentation analysis; assay type: cell-based, human
# NCI 60-cell line screen = settings: cited from earlier work
structure (smiles),measurement,setting,value
C/C=C(\C)C(=O)O[C@@H]1[C@@H](O)[C@@H]2O[C@H]3[C@H](O[C@@H](CCCCC)CCCCCCC(=O)CCC(=O)OC[C@@H](O2)[C@H]1OC(=O)/C=C/c1ccccc1)O[C@H](C)[C@H](OC(C)=O)[C@@H]3O [Ipomoeassin F],IC90,MDA-MB-231,100 nM
same,difference in toxicity between two cancer cell lines (U937 and MCF7),[1]; U937 vs MCF7,~ 8 fold
same,selectivity between tumor and non-tumor cell lines,[1]; tumor lines vs MCF-10A and NIH/3T3,no selectivity between tumor and non-tumor cell lines was observed
same,G1 arrest,U937 cells [2],~ 25%
same,reduction of cell population in the G2/M phase,U937 cells [2],~ 21%
same,percentage of apoptotic cells,U937 cells [3],33.6%
same,DNA fragmentation,"[4]; 100 nM ipomoeassin F (IC90), MDA-MB-231, 72 h",smaller DNA fragments
C/C=C(\C)C(=O)O[C@@H]1[C@@H](O)[C@@H]2O[C@H]3[C@H](O[C@@H](CCC)CCCCCCC(=O)CCC(=O)OC[C@@H](O2)[C@H]1OC(=O)/C=C/c1ccccc1)O[C@H](C)[C@H](OC(C)=O)[C@@H]3O [Ipomoeassin A],growth inhibition of different cancer cells,NCI 60-cell line screen,strong and selective growth inhibition
"CN[C@@H]1C[C@H]2O[C@@](C)([C@@H]1OC)n1c3ccccc3c3c4c(c5c6ccccc6n2c5c31)C(=O)NC4 [staurosporine, reference compound]",DNA fragmentation (positive control),"[4]; 750 nM staurosporine (Figure 5), MDA-MB-231",smaller DNA fragments

# Reference: paper PMC4651627 (The Journal of organic chemistry, 2015)
